In data set [1] the target is Epidermal growth factor receptor (Homo sapiens, UniProt P00533). The data set can be described thus: Inhibition of human N-terminal DYKDDDD tagged EGFR cytoplasmic domain amino acid 669 to 1210 expressed in baculovirus after 5 mins by scintillation counter.
Data set [2] concerns the target Receptor tyrosine-protein kinase erbB-2 (Homo sapiens, UniProt P04626). The data set can be described thus: Inhibition of human N-terminal DYKDDDD tagged HER2 cytoplasmic domain amino acid 676 to 1255 expressed in baculovirus after 5 mins by scintillation counter. A digest of the protocol:
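FLAG-purified HER2 cytoplasmic domain in 50 mmol/L Tris-HCl pH 7.5, 5 mmol/L MnCl₂, 0.01% Tween-20, 2 mmol/L DTT, with poly-Glu-Tyr (4:1) and [γ-³²P]ATP. Compound and enzyme preincubated 5 min at room temperature; reaction started with ATP, 10 min at room temperature. Stopped with 10% TCA, filter-harvested, washed with 3% phosphoric acid, scintillation counted.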

Data set [3] in a line: Metabolic stability in human hepatic microsomes at 1 umol/L after 20 mins. To be noted: liver microsomes, read-out: Stability. In kind it is ADME. A digest of the protocol: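 Human liver microsomes (0.2 mg/mL protein) with 1 µmol/L compound in 50 mmol/L phosphate pH 7.4 plus an NADPH-generating system (glucose-6-phosphate, β-NADP⁺, G6PDH, MgCl₂). Incubated at 37 °C for 0 and 20 min, stopped with acetonitrile, duplicates. Remaining compound measured by HPLC with photodiode array detection.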
On the technique in general: Microsomes from liver hold many membrane-bound enzymes, among them those of drug oxidation.

Data set [4] is described as follows: Metabolic stability in mouse hepatic microsomes at 1 umol/L after 20 mins. The format is ADME. To be noted: liver microsomes, read-out: Stability.
The test system of data set [5] is BT-474. Briefly: Growth inhibition of HER2 over-expressing human BT474 cells after 5 days. The format is functional. The conditions noted are these: BT-474, 120 h. A digest of the protocol:
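BT-474 cells kept in RPMI 1640 with 10% heat-inactivated FBS. Seeded at 3×10⁴ cells/well and allowed to attach overnight. Treated continuously with compound for 5 days. Live cells counted with a particle analyzer; GI₅₀ derived.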

A short description of data set [6]: Apparent permeability across basolateral to apical side in human Caco2 cells at 10 umol/L. In kind it is ADME, cell-based. The conditions noted are these: Caco-2. A digest of the protocol:
(§1)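 Confluent Caco-2 monolayers on collagen-coated polycarbonate Transwell membranes. HBSS with 10 mmol/L HEPES, 15 mmol/L glucose and 1% BSA, pH 7.3–7.5. Compound dosed at 10 µmol/L apically (A→B) or basolaterally (B→A), 37 °C, 5% CO₂. Receivers sampled at 1 and 2 h; LC/MS/MS. Papp from receiver concentration slope; duplicates.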
On the technique in general: Caco-2 monolayers are a common model of the intestinal barrier.

Data set [7] is described as follows: Apparent permeability across apical to basolateral side in human Caco2 cells at 10 umol/L. The conditions noted are these: Caco-2. The format is ADME, cell-based. The essentials:
as §1

The subject of data set [8] is BT-474. The data set can be described thus: Antitumor activity against human BT474 cells xenografted in BALB/c nu/nu mouse at 100 mg/kg, po bid administered 14 days measured on day 31 relative to control. The format is functional. The essentials: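 BT-474 xenografts: 1×10⁷ cells in Matrigel implanted subcutaneously into the right flank of female BALB/c nu/nu mice. Estradiol dipropionate 0.25 mg given intramuscularly on days 0 and 7. Tumours of 200–300 mm³ used. Dosing 100 mg/kg orally bid in 0.5% methylcellulose for 14 days. Volume a×b²/2 by calipers. T/C (%) compared at day 31.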
(In xenograft studies the graft and the host belong to different species.)

Data set [9] is described as follows: Antitumor activity against human 4-1ST cells xenografted in BALB/c nu/nu mouse at 100 mg/kg, po bid administered 14 days measured on day 31 relative to control. The format is functional. The essentials:
(§2)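 4-1ST human gastric tumour tissue from donor animals minced and implanted subcutaneously in nude mice or nude rats. Tumours of 200–300 mm³ used. Compounds in 0.5% (w/v) methylcellulose given orally twice daily at 10 mL/kg for 14 days; control got vehicle. Doses expressed as salt-free. Caliper volume (a×b²/2) measured blind 2–3 times weekly. T/C (%) versus control; five mice or eight rats per group.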

Data set [10] is described as follows: Antitumor activity against human 4-1ST cells xenografted in F344/N jcl-rnu rat at 12.5 mg/kg, po bid administered 14 days measured on day 31 relative to control. The format is functional. A digest of the protocol:
as §2

Data set [11] in a line: Antitumor activity against human 4-1ST cells xenografted in F344/N jcl-rnu rat at 25 mg/kg, po bid administered 14 days measured on day 31 relative to control. In kind it is functional. The essentials: as §2
A short description of data set [12]: Antitumor activity against human 4-1ST cells xenografted in BALB/c nu/nu mouse at 50 mg/kg, po bid administered 14 days measured on day 31 relative to control. In kind it is functional. A digest of the protocol:
as §2

Ten compounds from ChEMBL document CHEMBL2146394, “Design and synthesis of pyrrolo[3,2-d]pyrimidine HER2/EGFR dual inhibitors: improvement of the physicochemical and pharmacokinetic profiles for potent in vivo anti-tumor efficacy” (Bioorg Med Chem, 2012) can be followed below.

Each structure is given as a SMILES string.

Chain of Epidermal growth factor receptor (P00533 whole entry, the tested form may be a part): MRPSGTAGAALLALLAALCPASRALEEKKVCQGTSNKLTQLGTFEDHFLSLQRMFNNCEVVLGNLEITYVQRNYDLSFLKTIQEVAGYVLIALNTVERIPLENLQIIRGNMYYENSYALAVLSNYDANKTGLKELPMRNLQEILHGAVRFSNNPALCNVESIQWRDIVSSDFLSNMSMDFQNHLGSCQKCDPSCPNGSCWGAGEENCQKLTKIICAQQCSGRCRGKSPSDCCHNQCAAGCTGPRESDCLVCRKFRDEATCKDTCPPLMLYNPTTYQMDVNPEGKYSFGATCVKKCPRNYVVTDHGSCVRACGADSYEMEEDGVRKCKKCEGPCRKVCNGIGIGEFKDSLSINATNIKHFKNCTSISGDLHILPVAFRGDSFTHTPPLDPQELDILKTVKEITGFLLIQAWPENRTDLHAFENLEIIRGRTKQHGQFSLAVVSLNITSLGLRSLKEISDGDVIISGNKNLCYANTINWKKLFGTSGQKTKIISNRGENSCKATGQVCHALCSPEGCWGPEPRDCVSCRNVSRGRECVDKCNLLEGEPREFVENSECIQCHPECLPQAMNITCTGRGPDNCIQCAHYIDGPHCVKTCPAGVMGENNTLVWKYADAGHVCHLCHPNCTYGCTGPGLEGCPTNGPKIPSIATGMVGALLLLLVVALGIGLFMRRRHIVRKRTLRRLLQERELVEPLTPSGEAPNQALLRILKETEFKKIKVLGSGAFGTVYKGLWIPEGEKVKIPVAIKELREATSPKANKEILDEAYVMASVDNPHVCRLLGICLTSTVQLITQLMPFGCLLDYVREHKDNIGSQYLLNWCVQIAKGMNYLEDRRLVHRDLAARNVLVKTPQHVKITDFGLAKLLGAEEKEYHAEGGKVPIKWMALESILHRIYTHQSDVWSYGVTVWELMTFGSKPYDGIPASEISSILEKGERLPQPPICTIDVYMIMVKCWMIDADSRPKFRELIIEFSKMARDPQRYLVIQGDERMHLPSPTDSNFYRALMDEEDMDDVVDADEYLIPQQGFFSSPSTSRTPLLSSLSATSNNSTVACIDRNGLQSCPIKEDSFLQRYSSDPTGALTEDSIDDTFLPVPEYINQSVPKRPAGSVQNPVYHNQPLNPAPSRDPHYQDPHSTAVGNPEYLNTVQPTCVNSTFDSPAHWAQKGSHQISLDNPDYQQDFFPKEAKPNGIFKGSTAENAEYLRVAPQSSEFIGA
Chain of Receptor tyrosine-protein kinase erbB-2 (P04626 whole entry, the tested form may be a part): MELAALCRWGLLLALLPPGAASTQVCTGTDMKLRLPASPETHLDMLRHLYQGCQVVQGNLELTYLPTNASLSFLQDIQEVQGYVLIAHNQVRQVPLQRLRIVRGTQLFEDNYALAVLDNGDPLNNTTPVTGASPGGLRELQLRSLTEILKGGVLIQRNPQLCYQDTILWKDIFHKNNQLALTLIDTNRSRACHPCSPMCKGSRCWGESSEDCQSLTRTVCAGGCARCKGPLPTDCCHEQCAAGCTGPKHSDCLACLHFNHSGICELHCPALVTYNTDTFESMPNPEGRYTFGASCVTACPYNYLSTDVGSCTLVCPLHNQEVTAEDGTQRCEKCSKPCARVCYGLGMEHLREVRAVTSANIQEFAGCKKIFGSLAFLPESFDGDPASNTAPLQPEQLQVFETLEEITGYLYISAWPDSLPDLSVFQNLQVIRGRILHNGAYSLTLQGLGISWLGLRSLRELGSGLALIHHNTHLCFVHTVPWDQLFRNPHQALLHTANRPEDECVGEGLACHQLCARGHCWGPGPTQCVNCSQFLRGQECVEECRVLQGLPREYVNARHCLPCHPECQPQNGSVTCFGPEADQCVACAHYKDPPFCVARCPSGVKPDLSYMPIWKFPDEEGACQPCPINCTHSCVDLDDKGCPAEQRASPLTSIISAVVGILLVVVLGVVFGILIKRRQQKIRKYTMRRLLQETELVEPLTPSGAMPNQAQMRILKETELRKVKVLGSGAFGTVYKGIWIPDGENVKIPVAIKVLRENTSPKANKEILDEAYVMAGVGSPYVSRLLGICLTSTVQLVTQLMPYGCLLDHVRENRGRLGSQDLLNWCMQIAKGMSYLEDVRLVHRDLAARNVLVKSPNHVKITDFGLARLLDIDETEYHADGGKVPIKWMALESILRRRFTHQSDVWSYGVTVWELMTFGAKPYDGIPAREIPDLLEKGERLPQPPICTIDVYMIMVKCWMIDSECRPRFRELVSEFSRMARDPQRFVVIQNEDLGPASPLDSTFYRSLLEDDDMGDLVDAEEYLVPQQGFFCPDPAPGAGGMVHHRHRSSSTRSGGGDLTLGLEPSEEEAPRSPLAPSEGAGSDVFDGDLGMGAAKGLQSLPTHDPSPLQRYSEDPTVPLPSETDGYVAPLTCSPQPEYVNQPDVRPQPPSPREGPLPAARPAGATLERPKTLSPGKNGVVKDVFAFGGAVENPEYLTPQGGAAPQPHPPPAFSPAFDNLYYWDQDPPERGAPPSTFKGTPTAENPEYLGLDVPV

The IC50 is the point on the concentration scale where inhibition reaches its midpoint. A higher IC50 goes with a need for much substance. In general, GI50 refers to the concentration that inhibits growth by half. For the compound `CCS(=O)(=O)CC(=O)NCCn1ccc2ncnc(Nc3ccc(Oc4cccc(C(F)(F)F)c4)c(Cl)c3)c21`, the IC50 in data set [1] came out at 31 nM; in [2], 8.5 nM. Moreover, the microsomal CLint at 1 µM in [3] is 26 µL/min/mg; in data set [4], 22 µL/min/mg. In addition, in the data set with BT-474 [5], the concentration for 50% growth inhibition (GI50) was 36 nM.
The Papp B→A is how fast a substance crosses the layer from the basolateral side. What is called Papp A→B is how fast a substance crosses the layer from the apical side. Turning to `CS(=O)(=O)CC(=O)NCCn1ccc2ncnc(Nc3ccc(Oc4cccc(Cl)c4)c(Cl)c3)c21`, the half-maximal inhibitory concentration (IC50) in [1] came to 6.7 nM; in [2], 2.9 nM. For the same compound, in data set [6], the Papp B→A at 10 µM was determined as 6.79 ×10⁻⁶ cm/s. Moreover, the microsomal CLint at 1 µM in data set [3] was determined as 11 µL/min/mg. The Papp A→B at 10 µM in [7] was determined as 0.67 ×10⁻⁶ cm/s. For the same compound, in the data set with BT-474 [5], the GI50 worked out at 3.9 nM.
In the case of `CC(C)(C)S(=O)(=O)CC(=O)NCCn1ccc2ncnc(Nc3ccc(Oc4cccc(C(F)(F)F)c4)c(Cl)c3)c21`, the IC50 came out at 56 nM in [1] and 14 nM in [2]. For the same compound, the values for the microsomal CLint at 1 µM in data set [3] and in [4] were 45 µL/min/mg and 31 µL/min/mg, respectively. The 50% growth inhibitory concentration (GI50) with BT-474 [5] worked out at 36 nM.
Turning to `CC(C(=O)NCCn1ccc2ncnc(Nc3ccc(Oc4cccc(Cl)c4)c(Cl)c3)c21)S(C)(=O)=O` (configuration not stated), the half-maximal inhibitory concentration (IC50) in data set [1] is 9.8 nM; in data set [2], 4.1 nM. For the same compound, the microsomal CLint at 1 µM in data set [3] turned out to be 4 µL/min/mg. Moreover, halving of growth in the data set on BT-474 [5] (GI50) required 32 nM.
Regarding `CC(C)(O)CC(=O)NCCn1ccc2ncnc(Nc3ccc(Oc4cccc(C(F)(F)F)c4)c(Cl)c3)c21` [TAK-285], the T/C was 29% in the data set with BT-474 [8]; 11% in data set [9]; 14% in [10]; -12% in data set [11]; 44% in data set [12]. Further, in data set [6], the Papp B→A at 10 µM came out at 6.87 ×10⁻⁶ cm/s. In data set [7], the Papp A→B at 10 µM came to 5.05 ×10⁻⁶ cm/s.
As for `CC(C)(C(=O)NCCn1ccc2ncnc(Nc3ccc(Oc4cccc(Cl)c4)c(Cl)c3)c21)S(C)(=O)=O`, the T/C in the data set with BT-474 [8] amounted to 24%. Further, the basolateral-to-apical permeability (Papp B→A) at 10 µM in [6] stood at 7.69 ×10⁻⁶ cm/s. Moreover, the microsomal CLint at 1 µM in data set [3] worked out at 21 µL/min/mg. For the same compound, the Papp A→B at 10 µM in data set [7] was found to be 2.85 ×10⁻⁶ cm/s. In addition, the GI50 in the data set on BT-474 [5] stood at 56 nM.
Take `CC(C(=O)NCCn1ccc2ncnc(Nc3ccc(Oc4cccc(C(F)(F)F)c4)c(Cl)c3)c21)S(C)(=O)=O` (configuration not stated): the IC50 is 18 nM in data set [1] and 7.1 nM in data set [2]. Further, the microsomal CLint at 1 µM worked out at 30 µL/min/mg in data set [3] and 33 µL/min/mg in data set [4]. The GI50 in the data set with BT-474 [5] was 34 nM.
As for `CC(C)(C(=O)NCCn1ccc2ncnc(Nc3ccc(Oc4cccc(C(F)(F)F)c4)c(Cl)c3)c21)S(C)(=O)=O`, the half-inhibitory concentration (IC50) came to 47 nM in data set [1] and 17 nM in data set [2]. In the data set on BT-474 [8], the T/C is recorded as 43%. Further, the Papp B→A at 10 µM in data set [6] was found to be 4.26 ×10⁻⁶ cm/s. Further, the microsomal CLint at 1 µM is 38 µL/min/mg in [3] and 23 µL/min/mg in data set [4]. Moreover, the apical-to-basolateral permeability (Papp A→B) at 10 µM in data set [7] is 2.87 ×10⁻⁶ cm/s. For the same compound, it took 55 nM to inhibit growth in the data set with BT-474 [5] by half (GI50).
Consider `CC(C)S(=O)(=O)CC(=O)NCCn1ccc2ncnc(Nc3ccc(Oc4cccc(C(F)(F)F)c4)c(Cl)c3)c21`, for which the IC50 in data set [2] is 11 nM. Further, the microsomal CLint at 1 µM in [3] stood at 42 µL/min/mg; in data set [4], 35 µL/min/mg. In the data set on BT-474 [5], this compound had a GI50 of 48 nM.
Regarding `CS(=O)(=O)CC(=O)NCCn1ccc2ncnc(Nc3ccc(Oc4cccc(C(F)(F)F)c4)c(Cl)c3)c21`, the results for the concentration for half-maximal inhibition (IC50) in [1] and in [2] were 15 nM and 6.3 nM, respectively. Further, in the data set on BT-474 [8], the T/C is 80%. Also, the Papp B→A at 10 µM in data set [6] was 8.29 ×10⁻⁶ cm/s. For the same compound, the microsomal CLint at 1 µM in data set [3] was 18 µL/min/mg; in data set [4], 11 µL/min/mg. In data set [7], the apparent permeability from apical to basolateral (Papp A→B) at 10 µM was determined as 0.52 ×10⁻⁶ cm/s. Moreover, the GI50 in the data set on BT-474 [5] was determined as 5.2 nM.
